Measured values taken from ChEMBL document CHEMBL1125228, “A 3-D model for 5-HT1A-receptor agonists based on stereoselective methyl-substituted and conformationally restricted analogues of 8-hydroxy-2-(dipropylamino)tetralin” (J Med Chem, 1991).
Values joined by “and” are separate entries in the source; they are usually repeats but may differ in a detail not shown here. Equal values may be shown once.

Experiments:
[1] = molecular target: T1, Dopamine receptor (Rattus norvegicus) (UniProt P25115+P19020+P30729+P18901+P61169); experiment: In vivo accumulation of DOPA in hemisphere of rat brain at a dose of 53 umol/kg.; assay type: functional, organism-based
Outline: (§1)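 Rats, reserpine-pretreated (5 mg/kg, i.e. 9 μmol/kg sc, 6 h before) or nonpretreated, given test hydrochloride sc in the neck (injection volume 5 mL/kg). Decarboxylase inhibitor NSD 1015 (100 mg/kg ip or 60 mg/kg sc) given 30 min later; decapitation after another 30 min. Brain dissected on ice into striatum, limbic system, hemispheres, brain stem. Homogenized in 0.1 M perchloric acid with α-methyl-DOPA internal standard; DOPA measured by ion-pair reversed-phase HPLC with electrochemical detection.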

[2] = molecular target: Serotonin (5-HT) receptor (Rattus norvegicus) (UniProt P35563+P35365+P32305+P31388+Q9JJ16+P28564+P30994+Q62758+P08909+P14842+P30940+P35364+P19327+P28565); experiment: Dose corresponding to half-maximal decrease of 5-HTP formation in the limbic and striatal parts of rat brain; assay type: functional, tissue-based
[3] = molecular target: T2, 5-hydroxytryptamine receptor 1A (Rattus norvegicus, UniProt P19327); experiment: Binding affinity at 5-hydroxytryptamine 1A receptor by the displacement of [3H]8-OH-DPAT in rat brain.; assay type: tissue-based
T2 sequence (P19327 whole entry): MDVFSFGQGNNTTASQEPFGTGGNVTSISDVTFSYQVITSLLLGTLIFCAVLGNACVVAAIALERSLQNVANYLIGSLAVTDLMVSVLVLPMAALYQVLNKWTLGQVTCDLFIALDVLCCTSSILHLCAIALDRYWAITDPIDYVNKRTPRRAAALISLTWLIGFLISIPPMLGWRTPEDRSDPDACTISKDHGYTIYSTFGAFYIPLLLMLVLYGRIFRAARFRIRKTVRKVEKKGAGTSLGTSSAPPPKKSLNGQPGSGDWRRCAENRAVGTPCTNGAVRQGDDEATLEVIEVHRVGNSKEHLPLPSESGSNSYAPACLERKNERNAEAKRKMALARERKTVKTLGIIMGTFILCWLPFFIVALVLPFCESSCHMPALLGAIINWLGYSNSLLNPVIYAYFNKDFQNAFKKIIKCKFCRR
Outline: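 Rat brain membranes washed in 50 mM Tris-HCl pH 7.4, with a 37 °C 10 min incubation to remove endogenous 5-HT, used at 10 mg wet tissue/mL. Incubated 15 min at 37 °C with 1 nM [3H]-8-OH-DPAT, 3 mM CaCl2 and pargyline. Filtered and counted; 10 µM 5-HT defined nonspecific binding. IC50 from four-parameter logistic fit, converted to Ki by Cheng-Prusoff; mean ± SEM of N experiments.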

Rattus norvegicus [4] = experiment: In vivo accumulation of DA in striatum of rat brain at a dose of 53 umol/kg.; assay type: functional
Outline: (§2)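 Hydrochlorides given sc in the neck (5 mL/kg) to rats, either untreated or reserpine-pretreated (5 mg/kg sc, 6 h before). Decarboxylase inhibitor NSD 1015 (100 mg/kg ip or 60 mg/kg sc) given 30 min later; rats decapitated after another 30 min. Striatum, limbic system, hemispheres and brain stem dissected on ice and homogenized in 0.1 M perchloric acid with α-methyl-DOPA internal standard. DOPA, DA, 5-HTP and 5-HT measured by ion-pair reversed-phase HPLC with electrochemical detection.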

Rattus norvegicus [5] = experiment: In vivo accumulation of 5-HTP in striatum of rat brain at a dose of 53 umol/kg.; assay type: functional; outline: as §2
Rattus norvegicus [6] = experiment: In vivo accumulation of 5-HTP in brain stem of rat brain at a dose of 53 umol/kg.; assay type: functional; outline: as §2
Rattus norvegicus [7] = experiment: In vivo accumulation of 5-HTP in hemisphere of rat brain at a dose of 53 umol/kg.; assay type: functional; outline: as §2
Rattus norvegicus [8] = experiment: In vivo accumulation of DOPA in brain stem of rat brain at a dose of 53 umol/kg.; assay type: functional; outline: as §2
Rattus norvegicus [9] = experiment: In vivo accumulation of 5-HT in limbic of rat brain at a dose of 53 umol/kg.; assay type: functional; outline: as §2
Rattus norvegicus [10] = experiment: In vivo accumulation of DOPA in striatum of rat brain at a dose of 53 umol/kg.; assay type: functional; outline: as §1
Rattus norvegicus [11] = experiment: In vivo accumulation of 5-HT in striatum of rat brain at a dose of 53 umol/kg.; assay type: functional; outline: as §2
Rattus norvegicus [12] = experiment: In vivo accumulation of 5-HTP in limbic of rat brain at a dose of 53 umol/kg.; assay type: functional; outline: as §2
Rattus norvegicus [13] = experiment: In vivo accumulation of DOPA in brain stem of rat brain at a dose of 63 umol/kg.; assay type: functional; outline: as §2
Rattus norvegicus [14] = experiment: In vivo accumulation of 5-HT in striatum of rat brain at a dose of 63 umol/kg.; assay type: functional; outline: as §2
Rattus norvegicus [15] = experiment: In vivo accumulation of 5-HTP in striatum of rat brain at a dose of 63 umol/kg.; assay type: functional; outline: as §2
Rattus norvegicus [16] = experiment: In vivo accumulation of 5-HTP in limbic of rat brain at a dose of 63 umol/kg.; assay type: functional; outline: as §2
[17] = molecular target: T1, Dopamine receptor (Rattus norvegicus); experiment: In vivo accumulation of DOPA in limbic of rat brain at a dose of 63 umol/kg.; assay type: functional, organism-based; outline: as §1
Rattus norvegicus [18] = experiment: In vivo accumulation of 5-HT in limbic of rat brain at a dose of 63 umol/kg.; assay type: functional; outline: as §2
Rattus norvegicus [19] = experiment: In vivo accumulation of DA in striatum of rat brain at a dose of 63 umol/kg.; assay type: functional; outline: as §2
Rattus norvegicus [20] = experiment: In vivo accumulation of DOPA in hemisphere of rat brain at a dose of 63 umol/kg.; assay type: functional; outline: as §1
Rattus norvegicus [21] = experiment: In vivo accumulation of DOPA in striatum of rat brain at a dose of 63 umol/kg.; assay type: functional; outline: as §1
Rattus norvegicus [22] = experiment: In vivo accumulation of 5-HTP in hemisphere of rat brain at a dose of 63 umol/kg.; assay type: functional; outline: as §2
Rattus norvegicus [23] = experiment: In vivo accumulation of 5-HTP in brain stem of rat brain at a dose of 63 umol/kg.; assay type: functional; outline: as §2

For `CCCN1CCC[C@@H]2Cc3cccc(O)c3C[C@H]21` [listing 1 of 2 here], the Control [1] was 97.5% and the ED50 [2] was > 0.05 mg/kg.
In the case of `CCCN(CCC)[C@@H]1C[C@@H]1c1ccccc1O`, the ED50 [2] is reported as 0.04 mg/kg.
`CCCN(CCC)C1Cc2c(O)cccc2CC1(C)C` (racemic) was tested, and the Ki [3] was > 10000 nM and the ED50 [2] was > 0.05 mg/kg.
`CCCN(CCC)[C@H]1Cc2c(O)cccc2C[C@@H]1C` [listing 1 of 2 here] was tested, and the Ki [3] was 49.6 nM.
For `CCCN1CCC[C@H]2Cc3cccc(O)c3C[C@@H]21`, the Control (Rattus norvegicus [4]) was 95.4%, the Control (Rattus norvegicus [5]) was 124.8% and the Control (Rattus norvegicus [6]) was 112.4%. It also gave a Control (Rattus norvegicus [7]) of 113%, a Control (Rattus norvegicus [8]) of 117.7% and a Control (Rattus norvegicus [9]) of 95.1%. The Control (Rattus norvegicus [10]) was 91.4%, the Control (Rattus norvegicus [11]) was 116.9% and the Control (Rattus norvegicus [12]) was 102.3%.
In the case of `Oc1cccc2c1C[C@@H]1NCCC[C@@H]1C2`, the Control (Rattus norvegicus [13]) is reported as 97.7%, the Control (Rattus norvegicus [14]) is reported as 105% and the Control (Rattus norvegicus [15]) is reported as 102.7%. The Control (Rattus norvegicus [16]) was 88.6%, the Control [17] was 75.3% and 73.5% and the Control (Rattus norvegicus [18]) was 92.5%. For the same compound, the Control (Rattus norvegicus [19]) was 92.6%, the Control (Rattus norvegicus [20]) was 70.4% and the Control (Rattus norvegicus [21]) was 88%. The Control (Rattus norvegicus [22]) was 59.7% and the Control (Rattus norvegicus [23]) was 101.7%.
For `CCCN(CCC)C1(C)CCc2cccc(O)c2C1` (racemic), the Ki [3] was 1130 nM and the ED50 [2] was > 0.05 mg/kg.
Compound `Oc1cccc2c1C[C@H]1NCCC[C@H]1C2` has a Control (Rattus norvegicus [13]) of 94.9%, a Control (Rattus norvegicus [14]) of 100.5% and a Control (Rattus norvegicus [15]) of 108.8%. The Control (Rattus norvegicus [16]) was 92%, the Control [17] was 82.4% and 85.6% and the Control (Rattus norvegicus [18]) was 89.4%. For the same compound, the Control (Rattus norvegicus [19]) was 92.4%, the Control (Rattus norvegicus [20]) was 64.2% and the Control (Rattus norvegicus [21]) was 84%. It also gave a Control (Rattus norvegicus [22]) of 101.4% and a Control (Rattus norvegicus [23]) of 106.8%.
Work on `CCCN1CCC[C@@H]2Cc3cccc(O)c3C[C@H]21` [listing 2 of 2 here] yielded a Control (Rattus norvegicus [4]) of 114.5%, a Control (Rattus norvegicus [5]) of 85% and a Control (Rattus norvegicus [6]) of 91.9%. The Control (Rattus norvegicus [7]) was 92.2%, the Control (Rattus norvegicus [8]) was 125.1% and the Control (Rattus norvegicus [9]) was 114.3%. It also gave a Control (Rattus norvegicus [10]) of 66.1%, a Control (Rattus norvegicus [11]) of 132% and a Control (Rattus norvegicus [12]) of 88%.
Work on `CCCN(CCC)[C@H]1Cc2c(O)cccc2C[C@@H]1C` (racemic) yielded a Ki [3] of 104 nM.
With `CCCN1CCC[C@@H]2c3c(O)cccc3CC[C@H]21` [listing 1 of 2 here] the Ki [3] was 32.3 nM.
`CCCN(CCC)[C@H]1Cc2c(O)cccc2C[C@H]1C` was tested, and the ED50 [2] was > 0.05 mg/kg.
`CCCN(CCC)[C@H]1CCc2cccc(O)c2[C@H]1C` was tested, and the Ki [3] was 2920 nM and the ED50 [2] was > 0.05 mg/kg.
With `CCCN(CCC)[C@@H]1CCc2cccc(O)c2[C@H]1C` (racemic) the Ki [3] was 1040 nM and the ED50 [2] was > 0.05 mg/kg.
For `CCCN(CCC)[C@H]1Cc2c(O)cccc2C[C@@H]1C` [listing 2 of 2 here], the ED50 [2] was 0.005 mg/kg.
Work on `CCCN(CCC)[C@H]1Cc2c(O)cccc2C[C@H]1C` (racemic) yielded a Ki [3] of 656 nM.
`CCCN(CCC)[C@@H]1Cc2c(O)cccc2C[C@@H]1C` gave a Ki [3] of 394 nM and an ED50 [2] of 0.02 mg/kg.
`CCCN1CCC[C@@H]2c3c(O)cccc3CC[C@H]21` [listing 2 of 2 here] showed a Control [1] of 117% and an ED50 [2] of 0.0005 mg/kg.
